One assay concerns GnRH neurons. The experiment in a line: GnRH neuron firing, targeted extracellular recordings in brain slices. The class given is cell-based, mouse. Conditions: 1 nM, 5 min, n=7.
The test system of a further assay is adult male rats. The experiment in a line: LH and testosterone in intact adult male rats after icv injection. Conditions: 100 pmol kisspeptin-10 icv alone. The class given is in vivo, rat. The method, boiled down: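 Intact adult male rats (280–310 g; 14 h light, 22°C) with lateral-ventricle cannulae (4 mm deep; 1 mm posterior, 1.2 mm lateral to bregma), tested 24–48 h after implantation. 5 μl icv injections at 60 min intervals; 100 pmol kisspeptin-10 given with the last. Controls received saline vehicle. Jugular blood was taken 60 min later (180 min). Serum testosterone was measured by commercial kit (sensitivity 0.1 ng/tube; intraassay CV 4.5%).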

No end group written: not given here.

In the case of “kisspeptin-10 (YNWNSFGLRF; ends and bridges not checked; UniProt Q15726 112-121, looked up)”, the “effect on GnRH neuron firing activity” value in the assay with GnRH neurons is “markedly increased GnRH neuron firing activity”. Moreover, the “testosterone levels at 60-min” value in the assay on adult male rats is 2.17 ± 0.2.

Source of the values: publication PMC3035813 (The Journal of neuroscience : the official journal of the …, 2009).
